The species entered for data set [1] is Homo sapiens. Kind of data set: Selectivity index, ratio of Kd for binding affinity to NHERF2 PDZ1 domain (unknown origin) expressed in Escherichia coli BL21 to Kd for binding affinity to C-terminal His6 tagged CAL PDZ domain (unknown origin) expressed in Escherichia coli BL21. In outline:
(§1)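 CAL, NHERF1 and NHERF2 PDZ domains carried a C-terminal His6 tag, were expressed in E. coli BL21 (0.1 mM IPTG, 16 h at 18 °C) and purified on Ni-NTA. For direct binding, 50 nM fluorescein-labelled peptide was titrated with PDZ protein (0–2.5 μM CAL; 0–25 μM NHERF1/2) in PBS pH 7.4 with 0.01% Triton X-100 and 2 mM TCEP for 1 h at room temperature. Fluorescence polarization gave KD; n = 3.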

Data set [2] deals with T1, Golgi-associated PDZ and coiled-coil motif-containing protein (Homo sapiens, UniProt Q9HD26). In words: Binding affinity to C-terminal His6 tagged CAL PDZ domain (unknown origin) expressed in Escherichia coli BL21 incubated for 1 hr by fluorescence polarization assay. In general terms: Polarisation of emitted light reports the rotation of a fluorescent probe.
For data set [3], the species on record is Homo sapiens. In words: Selectivity index, ratio of Kd for binding affinity to NHERF1 PDZ1 domain (unknown origin) expressed in Escherichia coli BL21 to Kd for binding affinity to C-terminal His6 tagged CAL PDZ domain (unknown origin) expressed in Escherichia coli BL21. In outline:
as §1

Data set [4] has as its target T2, Na(+)/H(+) exchange regulatory cofactor NHE-RF2 (Homo sapiens, UniProt Q15599). Kind of data set: Binding affinity to NHERF2 PDZ1 domain (unknown origin) expressed in Escherichia coli BL21 incubated for 1 hr by fluorescence polarization based competition assay. In outline: as §1
The target of data set [5] is T3, Na(+)/H(+) exchange regulatory cofactor NHE-RF1 (Homo sapiens, UniProt O14745).
T3 sequence (O14745 whole entry): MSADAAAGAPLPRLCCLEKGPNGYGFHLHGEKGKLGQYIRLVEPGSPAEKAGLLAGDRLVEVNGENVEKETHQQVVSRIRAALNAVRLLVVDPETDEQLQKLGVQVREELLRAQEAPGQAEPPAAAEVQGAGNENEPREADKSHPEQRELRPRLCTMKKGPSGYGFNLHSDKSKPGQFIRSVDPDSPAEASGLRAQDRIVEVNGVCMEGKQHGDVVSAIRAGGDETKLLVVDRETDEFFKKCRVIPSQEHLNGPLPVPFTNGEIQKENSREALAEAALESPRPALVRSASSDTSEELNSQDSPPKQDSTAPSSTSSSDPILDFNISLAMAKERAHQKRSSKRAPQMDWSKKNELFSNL
Kind of data set: Binding affinity to NHERF1 PDZ1 domain (unknown origin) expressed in Escherichia coli BL21 incubated for 1 hr by fluorescence polarization based competition assay. In outline: as §1

Data set [6] addresses T2, Na(+)/H(+) exchange regulatory cofactor NHE-RF2. In words: Binding affinity to NHERF2 PDZ2 domain (unknown origin) expressed in Escherichia coli BL21 incubated for 1 hr by fluorescence polarization based competition assay.
In data set [7] the test system is Cystic fibrosis transmembrane conductance regulator (Homo sapiens), P13569 [F508del]. Kind of data set: Corrector activity at CFTR F508del mutant in human CF-HBE cells isolated from patient with F508del mutation assessed as increase in short-circuit current at 5 uM incubated for 24 hrs. Type of data set: cell-based. To be noted: Epithelial cell, filed as activator. In outline: (§2)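 Primary bronchial epithelia from F508del/F508del donors (three donors) were grown at air/liquid interface and given corrector (5 μM VX-661) or none. After 24 h, peptide or DMSO was applied apically in Hank's solution for 1 h, then removed, and cells were kept a further 24 h. Ussing chambers used Ringer's with a low-chloride apical side. Isc changes were read after forskolin (10 μM) activation and Inh-172 inhibition; n = 5 filters.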

The subject of data set [8] is Epithelial cell. Kind of data set: Inhibition of CAL and CFTR F508del mutant interaction in human CF-HBE cells isolated from patient with F508del mutation assessed as increase in short-circuit current at 100 nM incubated for 24 hrs in presence of 5 uM VX-809 by relative to VX-809 alone. Format: cell-based. The following applies: time 2.0 hrs, in the assay text read “incubated for 2 hrs” for “incubated for 24 hrs”. In outline:
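Primary F508del-homozygous bronchial epithelia from one donor, grown at air/liquid interface, were treated with 5 μM VX-809 for 48 h, then with 100 nM peptide for 2 h. Short-circuit current was measured in an Ussing chamber and scaled to VX-809 alone (100%). Results are 2–3 replicates per condition.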

Data set [9] addresses T1, Golgi-associated PDZ and coiled-coil motif-containing protein. In words: Binding affinity to C-terminal His6 tagged CAL PDZ domain (unknown origin) expressed in Escherichia coli BL21 incubated for 1 hr using FAM-22 probe by fluorescence polarization based competition assay.
Data set [10] is described as follows: Drug uptake in human HeLa cells at 5 uM incubated for 2 hrs by flow cytometry relative to CPP9. Format: ADME, cell-based. In outline:
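Naphthofluorescein-labelled cyclic peptides (5 μM final, 0.5% DMSO, in DMEM with 10% FBS) were applied to HeLa cells, seeded the day before at 15 × 10^4 per well, for 2 h at 37 °C. Cells were washed with cold DPBS, trypsinized and analysed by flow cytometry. Mean fluorescence was expressed as % of CPP9; n = 3.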
For orientation: A flow cytometer gives signals particle by particle.

Data set [11] can be described thus: Half life in 25% human serum at 100 uM incubated for 24 hrs at 37 degC by HPLC analysis. Format: ADME, cell-free. In outline:
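Human serum diluted 1:4 in DPBS was pre-warmed to 37 °C, and peptide (100 μM final) was incubated in it at 37 °C. At each time point, aliquots were deproteinized with 15% TCA in MeOH plus MeCN for 24 h at 4 °C and centrifuged. Supernatants were analysed by reversed-phase HPLC, reading at 214 nm, for intact peptide remaining.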

Data set [12] is described as follows: Drug metabolism in human HCT-116 cells assessed as formation of (2S)-2-[[(2S)-2-[[(2S,3R)-2-[[(2R)-2-[[(2S)-1-[(2S)-2-[[(2S)-2-[[(2S)-2-[[(2S)-2-[[(2R)-2-[[(2R)-2-acetamido-3-sulfanyl-propanoyl]amino]-5-guanidino-pentanoyl]amino]-5-guanidino-pentanoyl]amino]-5-guanidino-pentanoyl]amino]-3-(2-naphthyl)propanoyl]amino]-3-(benzothiophen-3-yl)propanoyl]piperidine-2-carbonyl]amino]-3-methyl-3-sulfanyl-butanoyl]amino]-3-hydroxy-butanoyl]amino]-5-guanidino-pentanoyl]amino]-3,3-dimethyl-butanoic acid at 5 uM incubated for 4 to 24 hrs by MALDI-TOF-TOF mass spectrometry. Format: ADME, cell-based. The following applies: hct-116, 5 µM, time 4-24 hrs. In outline:
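HCT116 spheroids (7,000 cells seeded on agarose, grown 12 days) were exposed to 5 μM cyclic peptide for 4 or 24 h. They were washed, gelatin-embedded and cut into 16 μm sections. Positive-ion MALDI-TOF-TOF imaging (m/z 360–1400) gave heatmaps, scaled to the most intense signal, for intact peptide and about 20 possible proteolytic fragments.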

In a further data set the test system is HCT-116. In words: Toxicity in human HCT-116 cells assessed as reduction in cell viability up to 50 uM incubated for 72 hrs by MTT assay. Format: cell-based. The following applies: hct-116, 72 h. In outline:
(§3)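 CFBE41o-, HCT116 or H358 cells were seeded at 5 × 10^3 per well and the next day exposed for 72 h at 37 °C to serial dilutions of peptide in DPBS at constant 0.5% DMSO. MTT was added for 4 h, formazan was solubilized with SDS-HCl overnight and absorbance read at 565 nm. Viability was expressed relative to 0.5% DMSO controls (100%); n = 3.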
(In general: Formazan colour is commonly taken as a measure of viable cells.)

A further data set deals with NCI-H358. In words: Toxicity in human NCI-H358 cells assessed as reduction in cell viability up to 50 uM incubated for 72 hrs by MTT assay. Format: cell-based. The following applies: nci-h358, 72 h. In outline:
as §3

The subject of data set [13] is Epithelial cell. In words: Inhibition of CAL and CFTR F508del mutant interaction in human CF-HBE cells isolated from patient with F508del mutation assessed as increase in short-circuit current incubated for 24 hrs in presence of 5 uM VX-661 by relative to VX-661 alone. Format: cell-based. In outline:
as §2

Data set [14] can be described thus: Toxicity in human CFBE41o- cells assessed as reduction in cell viability up to 50 uM incubated for 72 hrs by MTT assay. Type of data set: cell-based. In outline:
as §3

Data set [15] is described as follows: Drug uptake in human HeLa cells assessed as absolute cytosolic entry efficiency at 5 uM incubated for 2 hrs by flow cytometry. Type of data set: ADME, subcellular, Cytoplasm.

Calls of active or inactive are those of the source. No cut-off for these calls is given here. Positions of bridges follow the written chain, without caps; N, C: chain ends. Non-standard residues stand in square brackets, D forms with d. Residues, ends and D or L forms follow the SMILES beside them. 2Nal = N[C@@H](Cc1ccc2ccccc2c1)C(=O)O; Bta = N[C@@H](Cc1csc2ccccc12)C(=O)O; Pen = CC(C)(S)[C@H](N)C(=O)O; Tle = CC(C)(C)[C@H](N)C(=O)O; Pip = O=C(O)[C@@H]1CCCCN1 Where only a bound is given, the exact number is not on record here.

T2 sequence (Q15599 whole entry, the tested form may be a part): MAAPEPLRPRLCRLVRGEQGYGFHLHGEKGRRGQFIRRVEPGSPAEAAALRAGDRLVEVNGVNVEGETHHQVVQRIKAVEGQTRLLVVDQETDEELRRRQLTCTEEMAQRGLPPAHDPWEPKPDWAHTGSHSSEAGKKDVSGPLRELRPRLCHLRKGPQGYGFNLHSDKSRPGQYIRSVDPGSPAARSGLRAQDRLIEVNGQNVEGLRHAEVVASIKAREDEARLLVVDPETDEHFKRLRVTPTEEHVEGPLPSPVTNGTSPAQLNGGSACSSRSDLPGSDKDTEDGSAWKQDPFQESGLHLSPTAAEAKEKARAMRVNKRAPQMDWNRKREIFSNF
Chain of Cystic fibrosis transmembrane conductance regulator (Homo sapiens), P13569 [F508del] (P13569 as listed by the source): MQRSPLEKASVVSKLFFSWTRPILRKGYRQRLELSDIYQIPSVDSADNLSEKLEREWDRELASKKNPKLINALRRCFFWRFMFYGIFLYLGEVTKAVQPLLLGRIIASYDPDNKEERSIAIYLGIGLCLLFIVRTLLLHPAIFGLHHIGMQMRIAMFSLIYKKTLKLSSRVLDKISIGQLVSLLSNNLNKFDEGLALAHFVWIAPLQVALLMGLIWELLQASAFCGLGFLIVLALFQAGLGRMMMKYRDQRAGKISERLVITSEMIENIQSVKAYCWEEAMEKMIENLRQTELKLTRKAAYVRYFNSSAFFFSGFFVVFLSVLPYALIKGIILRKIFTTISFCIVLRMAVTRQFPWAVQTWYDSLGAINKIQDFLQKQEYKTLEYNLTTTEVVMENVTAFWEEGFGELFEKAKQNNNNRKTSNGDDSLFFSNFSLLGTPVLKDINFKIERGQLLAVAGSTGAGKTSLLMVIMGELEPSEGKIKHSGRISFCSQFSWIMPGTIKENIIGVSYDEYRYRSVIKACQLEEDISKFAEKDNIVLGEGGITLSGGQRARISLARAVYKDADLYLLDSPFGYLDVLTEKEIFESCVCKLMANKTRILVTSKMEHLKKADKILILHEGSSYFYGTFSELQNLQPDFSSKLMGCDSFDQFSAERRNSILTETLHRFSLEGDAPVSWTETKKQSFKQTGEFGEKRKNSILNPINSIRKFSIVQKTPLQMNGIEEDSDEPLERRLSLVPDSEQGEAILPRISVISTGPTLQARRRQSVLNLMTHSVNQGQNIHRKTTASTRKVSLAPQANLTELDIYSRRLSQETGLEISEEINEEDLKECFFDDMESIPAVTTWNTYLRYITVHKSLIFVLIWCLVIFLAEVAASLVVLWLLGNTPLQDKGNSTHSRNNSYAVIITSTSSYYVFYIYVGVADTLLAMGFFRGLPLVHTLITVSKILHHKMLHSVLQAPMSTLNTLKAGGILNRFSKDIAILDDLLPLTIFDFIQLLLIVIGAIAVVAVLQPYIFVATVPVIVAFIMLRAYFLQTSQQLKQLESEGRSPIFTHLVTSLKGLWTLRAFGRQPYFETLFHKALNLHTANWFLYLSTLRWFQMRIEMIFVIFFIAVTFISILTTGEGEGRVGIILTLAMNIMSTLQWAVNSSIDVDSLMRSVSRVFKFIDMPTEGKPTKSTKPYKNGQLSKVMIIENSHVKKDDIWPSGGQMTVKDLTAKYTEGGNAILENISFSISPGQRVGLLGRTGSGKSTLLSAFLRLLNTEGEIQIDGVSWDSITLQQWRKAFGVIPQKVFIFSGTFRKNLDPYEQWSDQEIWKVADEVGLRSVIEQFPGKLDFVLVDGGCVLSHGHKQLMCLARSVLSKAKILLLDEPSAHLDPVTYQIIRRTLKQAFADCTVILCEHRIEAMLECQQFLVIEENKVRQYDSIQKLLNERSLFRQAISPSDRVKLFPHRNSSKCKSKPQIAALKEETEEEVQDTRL

By Kd is commonly meant the concentration at which binding is half-saturated. For the compound `C[C@@H](O)[C@H](NC(=O)[C@@H](NC(=O)[C@@H](NC(=O)[C@H](Cc1csc2ccccc12)NC(=O)[C@H](Cc1ccc2ccccc2c1)NC(=O)[C@H](CCCNC(=N)N)NC(=O)[C@H](CCCNC(=N)N)NC(=O)[C@@H](CCCNC(=N)N)NC(=O)[C@H](CS)NC(=O)COCCOCCNC(=O)c1ccc2c(c1)C(=O)OC21c2ccc(O)cc2Oc2cc(O)ccc21)C(C)(C)S)C(C)(C)C)C(=O)N[C@@H](CCCNC(=N)N)C(=O)N[C@H](C(=O)O)C(C)(C)C`, the Ratio in the data set filed under Homo sapiens [1] came to 11.4; in the data set filed under Homo sapiens [3] it was 6.7. Also, the Kd in data set [2] worked out at 49 nM; in [4], 560 nM; in [5], 330 nM; in data set [6], 2820 nM.

On to `CC(C)(CO)c1cc2cc(NC(=O)C3(c4ccc5c(c4)OC(F)(F)O5)CC3)c(F)cc2n1C[C@@H](O)CO`, for which the outcome in data set [7] was Active.

Turning to `CC(=O)N[C@H]1CSSC(C)(C)[C@@H](C(=O)N[C@H](C(=O)N[C@H](C(=O)N[C@@H](CCCNC(=N)N)C(=O)N[C@H](C(=O)O)C(C)(C)C)[C@@H](C)O)C(C)(C)C)NC(=O)[C@H](Cc2csc3ccccc23)NC(=O)[C@H](Cc2ccc3ccccc3c2)NC(=O)[C@H](CCCNC(=N)N)NC(=O)[C@H](CCCNC(=N)N)NC(=O)[C@@H](CCCNC(=N)N)NC1=O` (Ac-C[dR]RR[2Nal][Bta][Pen][Tle]TR[Tle]-OH; disulfide 1-7), the inhibition entry in the data set on Epithelial cell [8] is “inactive”.

By IC50 is commonly meant the concentration needed to halve the response being measured. As usually defined, the half-life is how long it takes for the measured level to halve. Read a high half-life as slow decline. Compound `CC(=O)N[C@@H](CS)C(=O)N[C@H](CCCNC(=N)N)C(=O)N[C@@H](CCCNC(=N)N)C(=O)N[C@@H](CCCNC(=N)N)C(=O)N[C@@H](Cc1ccc2ccccc2c1)C(=O)N[C@@H](Cc1csc2ccccc12)C(=O)N1CCCC[C@H]1C(=O)N[C@H](C(=O)N[C@H](C(=O)N[C@@H](CCCNC(=N)N)C(=O)N[C@H](C(=O)O)C(C)(C)C)[C@@H](C)O)C(C)(C)S` (Ac-C[dR]RR[2Nal][Bta][Pip][Pen]TR[Tle]-OH) came in with an IC50 in data set [9] of 20 nM. Also, the Drug uptake in data set [10] is on record as 61%. The half-life at 100 µM in data set [11] is > 24 h.

Consider `CC(=O)N[C@H]1CSSC(C)(C)[C@@H](C(=O)N[C@H](C(=O)N[C@@H](CCCNC(=N)N)C(=O)N[C@H](C(=O)O)C(C)(C)C)[C@@H](C)O)NC(=O)[C@@H]2CCCCN2C(=O)[C@H](Cc2csc3ccccc23)NC(=O)[C@H](Cc2ccc3ccccc3c2)NC(=O)[C@H](CCCNC(=N)N)NC(=O)[C@H](CCCNC(=N)N)NC(=O)[C@@H](CCCNC(=N)N)NC1=O` (Ac-C[dR]RR[2Nal][Bta][Pip][Pen]TR[Tle]-OH; disulfide 1-8), for which, in data set [12], the Drug metabolism result is “Metabolite_Detected”. Further, the Activity entry (with HCT-116; in the data set on NCI-H358; in data set [14]) was “Non-Toxic” in each case. The conc. at maximal effect in the data set with Epithelial cell [13] turned out to be 100 nM. Besides, the inhibition result in the data set with Epithelial cell [13] is “Dose-dependent effect”.

`N=C(N)NCCC[C@@H]1NC(=O)[C@H](Cc2ccc3ccccc3c2)NC(=O)[C@@H](Cc2ccccc2)NC(=O)[C@H](CCC(N)=O)NC(=O)[C@@H](CCCNC(=N)N)NC(=O)[C@H](CCCNC(=N)N)NC(=O)[C@@H](CCCNC(=N)N)NC1=O` (cyclo([2Nal]R[dR]R[dR]Q[dF])): the Drug uptake in [15] turned out to be 62%.

For the origin of these results see ChEMBL document CHEMBL4699666, “Cyclic Peptidyl Inhibitors against CAL/CFTR Interaction for Treatment of Cystic Fibrosis” (J Med Chem, 2020).
